Results reported in ChEMBL document CHEMBL4665666, “Discovery and characterization of trypanocidal cysteine protease inhibitors from the 'malaria box'” (Eur J Med Chem, 2019).

Columns and labels:
[1] = biological target: Cruzipain (Trypanosoma cruzi) (UniProt P25779); experiment: Inhibition of recombinant Trypanosoma cruzi cruzain at 5 uM using Z-FR-AMC as substrate preincubated for 10 mins followed by substrate addition and measured at 12 sec interval for 5 mins by fluorimetric analysis relative to control; details: time 15.0 min
Sequence of Cruzipain (Trypanosoma cruzi) (P25779 123-467 limits assumed): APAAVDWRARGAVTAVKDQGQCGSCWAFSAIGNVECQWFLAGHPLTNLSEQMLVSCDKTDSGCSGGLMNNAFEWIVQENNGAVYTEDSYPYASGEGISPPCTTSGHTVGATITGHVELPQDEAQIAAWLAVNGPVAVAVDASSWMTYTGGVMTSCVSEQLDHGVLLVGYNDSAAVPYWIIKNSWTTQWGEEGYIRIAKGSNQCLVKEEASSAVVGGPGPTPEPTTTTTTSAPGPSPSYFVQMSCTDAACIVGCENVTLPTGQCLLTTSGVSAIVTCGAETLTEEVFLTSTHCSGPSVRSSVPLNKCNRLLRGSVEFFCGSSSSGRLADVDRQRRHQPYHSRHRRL
How it was run: (§1)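 Recombinant rhodesain or cruzain (1 nM) in 0.1 M sodium acetate pH 5.5, 0.01% Triton X-100, 1 mM β-mercaptoethanol. Compound at a single concentration, either without or after 10 min enzyme pre-incubation. Inhibition is relative to DMSO, with E-64 as positive control. Done in duplicate (primary screen) or triplicate.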

[2] = biological target: Cruzipain (Trypanosoma cruzi) (UniProt P25779); experiment: Inhibition of recombinant Trypanosoma cruzi cruzain at 10 uM using Z-FR-AMC as substrate and measured at 12 sec interval for 5 mins without preincubation by fluorimetric analysis relative to control
How it was run: as §1, with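 “pre-incubation. Z-FR-AMC 2.5 µM, read at 340/440 nm every 12 s for 5 min.” for “pre-incubation.”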

[3] = biological target: Rhodesain (Trypanosoma brucei rhodesiense) (UniProt Q95PM0); experiment: Inhibition of recombinant Trypanosoma brucei rhodesain expressed in Pichia pastoris at 10 uM using Z-FR-AMC as substrate preincubated for 10 mins followed by substrate addition and measured at 12 sec interval for 5 mins by fluorimetric analysis relative to control; details: time 15.0 min
Sequence of Rhodesain (Trypanosoma brucei rhodesiense) (Q95PM0 1-450): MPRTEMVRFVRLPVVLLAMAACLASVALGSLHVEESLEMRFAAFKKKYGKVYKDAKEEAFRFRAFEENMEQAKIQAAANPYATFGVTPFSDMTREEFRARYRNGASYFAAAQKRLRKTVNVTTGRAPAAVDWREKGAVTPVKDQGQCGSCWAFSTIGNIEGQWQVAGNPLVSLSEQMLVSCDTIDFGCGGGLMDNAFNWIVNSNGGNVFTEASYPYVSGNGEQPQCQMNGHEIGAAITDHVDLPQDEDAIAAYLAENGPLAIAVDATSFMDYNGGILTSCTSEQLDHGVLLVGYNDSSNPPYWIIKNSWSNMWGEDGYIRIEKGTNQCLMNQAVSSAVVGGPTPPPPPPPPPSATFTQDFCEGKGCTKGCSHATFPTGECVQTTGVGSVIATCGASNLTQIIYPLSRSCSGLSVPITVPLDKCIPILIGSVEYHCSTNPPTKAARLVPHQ
How it was run: as §1, with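 “pre-incubation. Z-FR-AMC 2.5 µM, read at 340/440 nm every 12 s for 5 min.” for “pre-incubation.”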

[4] = test system: Trypanosoma brucei brucei; experiment: Trypanocidal activity against Trypanosoma brucei brucei Squib 427 assessed as reduction in parasite viability; format: functional, organism-based
[5] = biological target: Rhodesain (Trypanosoma brucei rhodesiense) (UniProt Q95PM0); experiment: Inhibition of recombinant Trypanosoma brucei rhodesain expressed in Pichia pastoris at 5 uM using Z-FR-AMC as substrate and measured at 12 sec interval for 5 mins without preincubation by fluorimetric analysis relative to control; how it was run: as §1
[6] = biological target: Rhodesain (Trypanosoma brucei rhodesiense) (UniProt Q95PM0); experiment: Inhibition of recombinant Trypanosoma brucei rhodesain expressed in Pichia pastoris at 10 uM using Z-FR-AMC as substrate and measured at 12 sec interval for 5 mins without preincubation by fluorimetric analysis relative to control
How it was run: as §1, with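 “pre-incubation. Z-FR-AMC 2.5 µM, read at 340/440 nm every 12 s for 5 min.” for “pre-incubation.”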

[7] = biological target: Cruzipain (Trypanosoma cruzi) (UniProt P25779); experiment: Inhibition of recombinant Trypanosoma cruzi cruzain at 10 uM using Z-FR-AMC as substrate preincubated for 10 mins followed by substrate addition and measured at 12 sec interval for 5 mins by fluorimetric analysis relative to control; details: time 15.0 min
How it was run: as §1, with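 “pre-incubation. Z-FR-AMC 2.5 µM, read at 340/440 nm every 12 s for 5 min.” for “pre-incubation.”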

[8] = biological target: Cruzipain (Trypanosoma cruzi) (UniProt P25779); experiment: Inhibition of recombinant Trypanosoma cruzi cruzain at 5 uM using Z-FR-AMC as substrate and measured at 12 sec interval for 5 mins without preincubation by fluorimetric analysis relative to control; how it was run: as §1
[9] = biological target: Cruzipain (Trypanosoma cruzi) (UniProt P25779); experiment: Inhibition of recombinant Trypanosoma cruzi cruzain at 20 uM using Z-FR-AMC as substrate preincubated for 10 mins followed by substrate addition and measured at 12 sec interval for 5 mins by fluorimetric analysis relative to control; details: time 15.0 min
How it was run: as §1, with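 “pre-incubation. Z-FR-AMC 2.5 µM, read at 340/440 nm every 12 s for 5 min.” for “pre-incubation.”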

[10] = biological target: Rhodesain (Trypanosoma brucei rhodesiense) (UniProt Q95PM0); experiment: Inhibition of recombinant Trypanosoma brucei rhodesain expressed in Pichia pastoris at 20 uM using Z-FR-AMC as substrate and measured at 12 sec interval for 5 mins without preincubation by fluorimetric analysis relative to control
How it was run: (§2)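 Run with no pre-incubation or with 10 min enzyme-compound pre-incubation. Fluorescence read at 340/440 nm. Concentration was set by solubility under assay conditions. Inhibition is against DMSO, with E-64 as positive control; triplicate.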

[11] = biological target: Rhodesain (Trypanosoma brucei rhodesiense) (UniProt Q95PM0); experiment: Inhibition of recombinant Trypanosoma brucei rhodesain expressed in Pichia pastoris at 20 uM using Z-FR-AMC as substrate preincubated for 10 mins followed by substrate addition and measured at 12 sec interval for 5 mins by fluorimetric analysis relative to control; details: time 15.0 min; how it was run: as §2
[12] = biological target: Rhodesain (Trypanosoma brucei rhodesiense) (UniProt Q95PM0); experiment: Inhibition of recombinant Trypanosoma brucei rhodesain expressed in Pichia pastoris at 5 uM using Z-FR-AMC as substrate preincubated for 10 mins followed by substrate addition and measured at 12 sec interval for 5 mins by fluorimetric analysis relative to control; details: time 15.0 min; how it was run: as §1
[13] = biological target: Cruzipain (Trypanosoma cruzi) (UniProt P25779); experiment: Inhibition of recombinant Trypanosoma cruzi cruzain at 20 uM using Z-FR-AMC as substrate and measured at 12 sec interval for 5 mins without preincubation by fluorimetric analysis relative to control
How it was run: as §1, with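 “pre-incubation. Z-FR-AMC 2.5 µM, read at 340/440 nm every 12 s for 5 min.” for “pre-incubation.”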

Schistosoma mansoni [14] = experiment: Inhibition of recombinant Schistosoma mansoni SmCB1 expressed in Pichia pastoris at 5 uM using Z-FR-AMC as substrate preincubated for 10 mins followed by substrate addition and measured at 23 sec interval for 30 mins by fluorimetric analysis relative to control
How it was run: (§3)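 SmCB1 (recombinant, 8 nM) in 0.1 M sodium acetate pH 5.5 with 0.01% Triton X-100 and 4 mM β-mercaptoethanol. Compound at 5 µM, either not pre-incubated or pre-incubated 10 min with enzyme. Z-FR-AMC 20 µM, fluorescence 340/440 nm every 23 s for 30 min. Inhibition is versus DMSO, with E-64 control; each condition in duplicate.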

Schistosoma mansoni [15] = experiment: Inhibition of recombinant Schistosoma mansoni SmCB1 expressed in Pichia pastoris at 5 uM using Z-FR-AMC as substrate and measured at 23 sec interval for 30 mins without preincubation by fluorimetric analysis relative to control; how it was run: as §3

inhibition (Schistosoma mansoni [14]) [%]	inhibition (Schistosoma mansoni [15]) [%]	Compound	inhibition [1] [%]	inhibition [2] [%]	inhibition [3] [%]	IC50 [4] [µM]	inhibition [5] [%]	inhibition [6] [%]	inhibition [7] [%]	inhibition [8] [%]	inhibition [9] [%]	inhibition [10] [%]	inhibition [11] [%]	inhibition [12] [%]	inhibition [13] [%]
		CCOc1ccc(/C=C/c2nc(=O)c3ccccc3o2)cc1	88.6	10	0	32	32.7	8	3	30.1	10	14	0	67	15
73	9	Cc1ccc(CN2CCC(C(=O)Nc3ccc(-c4cc5ccccc5[nH]4)cc3)CC2)o1													
48	4.1	CC(C)(C)c1ccc(O)c(CNC2CCCCC2)c1													
50	48.3	COc1ccc(Br)cc1C1Nc2ccc3ccccc3c2C2=C1C(=O)CC(c1ccccc1)C2 (stereo not given)	37.3				27.6			7				72.7	
47.3	0	Cc1cc(NC(=O)c2cccc(C(F)(F)F)c2)n(-c2nc(-c3ccc4c(c3)OCO4)cs2)n1	42				41			18.4				69.4	
38.5	13.6	COc1ccc(-c2cc3c(nn2)-c2ccccc2C3=O)cc1													
5.2	49.7	CC1(c2ccccc2)Nc2ccccc2-c2nc3ccccc3n21 (stereo not given)													
		CCOC(=O)c1c(C)n(-c2ccccc2)c2ccc(OC(=O)c3cc(OC)c(OC)c(OC)c3)cc12	51.7	10	14		38.5	4	19	36.8				74.4	
		COc1ccc2sc(N(Cc3cccnc3)C(=O)c3ccc(C#N)cc3)nc2c1	72.3	9	21	32	50.7	10	7	53				76.9	
